Results: ChEMBL document CHEMBL4513216, “Probing the Open Global Health Chemical Diversity Library for Multistage-Active Starting Points for Next-Generation Antimalarials” (ACS Infect Dis, 2020)

Test: Toxicity liver stage against HepG2, at 10uM
Format: cell-based
Parameters: test concentration 10 uM, cell line HepG2-A16-CD81EGFP
Details: human, HepG2-A16-CD81EGFP cells; read-out: INHIBITION
How it was run: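 Uninfected HepG2-A16-CD81EGFP cells, 3 × 10^3 per well, 1536-well, plated on prespotted compound at 10 μM final, parasite-free screening media added to match infected plates; puromycin 10 μM positive, DMSO 0.5% negative; run in parallel with 48 h PbLuc assay at 37 °C, 5% CO2; viability by CellTiter-Glo luminescence, normalized to controls.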

Row | SMILES | cytotoxicity at 10 µM
1 | Cc1cc(N2CCCCC2)nc(N(CCO)CCO)c1C#N | -7.32%
2 | CC(=O)N1CCN(c2cnnc(N3CCCC3)c2)CC1 | 8.19%
3 | CCO[C@@H]1CC[C@H]2[C@H]1OCCN2C(=O)c1ccc(OC)c(F)c1 | 15.7%
4 | CCN1CC2(CC1=O)CN(C(=O)N(C)C)CCN(S(C)(=O)=O)C2 (stereo not given) | -0.757%
5 | CN(C)CCN1CCO[C@H]2CN(C(=O)C3CCOCC3)C[C@H]21 | 1.58%
6 | CS(=O)(=O)N1CCO[C@@H]2CCN(C(=O)c3cccs3)CC[C@H]21 | -2.35%
7 | CNC(=O)[C@@H]1COC[C@H]2CN(C(=O)c3ccc(C)c(F)c3)C[C@H]21 | 0.165%
8 | Cc1noc(C)c1CN1CC2(CCN(C(=O)c3ccoc3C)C2)CC1=O (stereo not given) | 7.78%
9 | c1cc(N2CCC3(COCc4cnc(NCC5CC5)nc43)C2)ncn1 (stereo not given) | 6.27%
10 | Cn1cccc1C(=O)N1C[C@@H]2COC[C@]2(CNS(C)(=O)=O)C1 | 4.38%
11 | CN(Cc1cn2c(n1)CN(C(=O)N(C)C)CC2)Cc1ccco1 | 4.44%
12 | CCn1nc(C)cc1NC(=O)CCn1nc(C)c(Br)c1C | 10.8%
13 | O=C(O)CCn1nc(C(F)(F)F)c(Cl)c1C1CC1 | 8.63%
14 | Cc1ccc(Cn2nc(C)c3c(C(=O)O)c(Cl)c(C4CC4)nc32)cc1 | 6.75%
15 | O=C(NCCCO)c1nnsc1-c1ccc(Cl)cc1 | 4.62%
16 | CCOCCCNC(=O)c1cc(C(C)C)nc(N2CCCCCC2)n1 | 8.53%
17 | Cc1nc(NCc2ccc(C)o2)cc(C(=O)N2CCOCC2)n1 | -2.03%
18 | CSCc1cccc(S(=O)(=O)NCCCn2ccnc2)c1 | 4.51%
19 | Nc1ncc(-c2ccc(Cl)cc2)c(C2CCCNC2)n1 (stereo not given) | -7.64%
20 | COc1ccccc1OCCc1nnc(NC(=O)C2CC23CCC3)s1 (stereo not given) | 1.26%
21 | COCCNc1ncc(-c2onc(C)c2C)c(-c2ccco2)n1 | 5.92%
22 | O=C(N[C@@H]1CCC[C@@H](N2CCCC2)[C@@H]1O)c1cnn2cccnc12 | 10.6%

Row | SMILES | cytotoxicity at 10 µM
23 | Cc1cnc(C(=O)N2Cc3cc(Cl)ccc3OC3(CCOCC3)C2)cn1 | -37.9%
24 | Cc1nc(COc2nc(C(C)C)no2)cs1 | 11.5%
25 | O=S(=O)(N1CCN(CC2CC2)CC1)N1CCCC1c1ccco1 (stereo not given) | 1.24%
26 | Cc1noc(C)c1C(C)NC(=O)N1CCN(c2cccs2)CC1 (stereo not given) | 6.43%
27 | CCNC(=O)NC(c1ccc(C)cc1)c1cccc(S(C)(=O)=O)c1 (stereo not given) | -5.82%
28 | CC(=O)N(Cc1ncc(C)o1)C1CCN(Cc2cccnc2)C1 (stereo not given) | 15.3%
29 | CN(C(=O)c1ccc(Cl)cn1)c1ccccc1S(C)(=O)=O | -7.17%
30 | CCN(C)S(=O)(=O)NCC(C)(O)c1ccsc1 (stereo not given) | 1.83%
31 | O=C(NC1CC1)c1cc(NC(=O)N2CCCC2)ccc1Cl | 3.31%
32 | CCc1noc(CN(CCC2CCCCC2)CC(N)=O)n1 | 5.76%
33 | Cn1ncc2c(=O)[nH]c(CN3CCCc4cc(F)ccc43)nc21 | -8.23%
34 | COCC(=O)Nc1ccc(Sc2nncn2C)c(Cl)c1 | -5.48%
35 | CCc1nc(C2CCCN(c3ncc(Br)cn3)C2)no1 (stereo not given) | 1.47%
36 | COCCn1cc(NCc2c[nH]nc2-c2ccc(OC)cc2)cn1 | 6.05%
37 | CC(C)(C)OC(=O)N1CCCN1C(=O)c1cccc(F)c1F | -10.3%
38 | Cc1noc(C)c1CNc1c(N2CCCC2)cccc1N1CCCC1 | 6.17%
39 | CCCn1nnnc1CN(c1ccc(N2CCOCC2)cc1)C(C)C | 6.8%
40 | CC(C)c1csc(C2CCCN(C(=O)c3ncccn3)C2)n1 (stereo not given) | 6.3%
41 | CCCn1c(C)cc(C(=O)CN2C(=O)c3ccccc3CS2(=O)=O)c1C | -1.94%
42 | O=C(Nc1ccc(CCN2CCC(O)CC2)cc1)Nc1cccnc1 | -7.15%
43 | Cc1cc(-c2nnn(CCNS(C)(=O)=O)n2)ccc1F | -9.09%
44 | CC(C)CCN1Cc2c(C(=O)O)ncn2-c2ccccc2S1(=O)=O | 6.72%

Row | SMILES | cytotoxicity at 10 µM
45 | Cc1ccc(C(=O)N2CC[C@@H]3[C@H]2CCC(=O)N3c2ccccc2)o1 | -3.89%
46 | COc1cc(-c2cnnc(NCC3CC3)n2)cc(OC)c1OC | 8.11%
47 | Cc1ccc(CSc2nc(N)cc(NCCC(N)=O)n2)cc1 | 0.375%
48 | CN(CCCSc1ccccc1)C(=O)Cn1ncc(N(C)C)cc1=O | 0.0227%
49 | CC(C)Cc1nc(CN2CC(=O)N(C)c3ccccc3C2=O)no1 | -6.7%
50 | CC(C)CCN(C)C(=O)c1cc(CN2CCC(O)CC2)on1 | 1.06%
51 | O=C(O)C1(Oc2ccc3c(c2)OCO3)CCN(C2CCOCC2)CC1 | -13.3%
52 | Cc1cccc(-n2ncc3c2CCCC3NCc2cccc(O)c2)c1C (stereo not given) | 3.11%
53 | CCC[C@@H]1CN(C(=O)c2ccccc2-c2ccccc2)C[C@H]1N(C)C | 2.16%
54 | CN1CCc2[nH]cnc2C12CCN(C(=O)CCc1cccs1)CC2 | -1.19%
55 | COc1ccccc1C(=O)N1CCN(C(=O)CCCc2cn[nH]c2)CC1 | 2.68%
56 | COCC[C@]1(O)CCN(S(=O)(=O)c2ccc(C)cc2OC)C[C@H]1C | 11.4%
57 | NC(=O)c1cccnc1N1CCN(c2ncnc3c2CCNC3)CC1 | -3.03%
58 | CN(C)S(=O)(=O)NCc1cccnc1Oc1ccc(F)cc1F | 8.49%
59 | CCNc1nc(C)c(C(=O)N(C)Cc2noc(C)n2)s1 | 2.43%
60 | Cc1ccc2nc(CNCCCN3CCCC3=O)cc(O)c2c1 | -1.14%
61 | COCCN(C)CCN1CC2(CCN(C(=O)C3CCOC3)CC2)OC1=O (stereo not given) | -21.8%
62 | CN(C)c1ccccc1C(=O)N1C[C@@H](CN2CCCCC2)[C@@H](CO)C1 | -12.1%
63 | CCc1nc(C)c([C@H]2CN(C)C[C@@H]2C(=O)NCCc2cnccn2)[nH]1 | -9.52%
64 | N#Cc1ccccc1C(=O)N1CCC2(CC(=O)NC2=O)C1 (stereo not given) | -19.6%
65 | COc1ccccc1Oc1ncccc1CNC(=O)[C@@H](C)NC(C)=O | -2.61%
66 | Cc1occc1C(=O)N1CCC2(CCCN(CC3CCC3)C2=O)C1 (stereo not given) | -5.47%

Row | SMILES | cytotoxicity at 10 µM
67 | CCCNC(=O)c1ccc2c(c1)C(=O)N(CC(C)C)C2=O | -10.2%
68 | CC(C)N1CCC(Cc2cnc(-c3cccc(C(=O)O)c3)cn2)C1 (stereo not given) | -2.27%
69 | CC1CN(Cc2ccccn2)CCN1c1ccc2nncn2n1 (stereo not given) | -1.07%
70 | CCc1ncncc1C(=O)N1CCN(Cc2ccsc2)CC1 | 0.956%
71 | Cc1nc(CC(=O)N2CCCC(n3ccnc3C(C)C)C2)cs1 (stereo not given) | -0.354%
72 | Cc1ccccc1C(C)NC(=O)CSCC#N (stereo not given) | -10.2%
73 | Cc1nc2ccnn2c(C)c1CCC(=O)N1CCSCC1 | -4.24%
74 | CC(=O)NC1CCCN(C(=O)NCc2cc[nH]n2)C1 (stereo not given) | -11.5%
75 | CCc1nc2n(n1)CC(NCc1cnc(-c3ccccc3)nc1)CC2 (stereo not given) | 0.702%
76 | CCc1nc2n(n1)CC(NCc1noc(-c3ccc(C)cc3)n1)CC2 (stereo not given) | -4.26%
77 | CC(NC(=O)NCC1(c2ccc(F)cc2)CC1)c1nncn1C (stereo not given) | -4.75%
78 | CCNc1cc2c(nn1)CCN(C(=O)C(C)c1c(C)noc1C)C2 (stereo not given) | -4.05%
79 | O=C(CCn1nc(-c2cccs2)oc1=O)Nc1cccc(F)c1 | -5.21%
80 | CC(C)c1ncncc1C(=O)N1CCN(Cc2cccnc2)CC1 | -5.85%
81 | c1cnnc(N2CCCC2CNCc2nc(-c3cccs3)no2)c1 (stereo not given) | -7.69%
82 | c1cnnc(N2CCCC2CNCc2csc(-c3ccco3)n2)c1 (stereo not given) | -8.42%
83 | Cc1ccsc1CNC1CCCN(Cc2noc(C3CC3)n2)C1 (stereo not given) | -4.98%
84 | CCn1cc(NC(=O)NCC(C)N2CCCC2)cn1 (stereo not given) | -9.89%
85 | CCOc1ncccc1CNC(=O)NC(C)Cn1cccn1 (stereo not given) | -15.7%
86 | O=C(CN1CCN(C(=O)c2sccc2C2CC2)CC1)NC1CC1 | -3.75%
87 | Cc1cnn(CC2CCCN2C(=O)Cc2c(C)nc(C)[nH]c2=O)c1 (stereo not given) | -3.63%
88 | O=C(O)c1cc(S(=O)(=O)Nc2ccccc2)cc2c1OCCO2 | -9.26%

Row | SMILES | cytotoxicity at 10 µM
89 | O=C(CCc1cccs1)N1CCCC(n2ccnc2)C1 (stereo not given) | -1.13%
90 | CC(C)n1ccc(C(=O)N2CCCC(n3cncn3)C2)n1 (stereo not given) | -0.312%
91 | Cc1cc(C)c(CNC(=O)N2CCOC(c3ccccc3)C2)c(=O)[nH]1 (stereo not given) | 0.0687%
92 | Cc1cc(C)n(C2CCCN(C(=O)c3cn4cccnc4n3)C2)n1 (stereo not given) | -4.62%
93 | CC(=O)Nc1nc(C(=O)N2CCCC(n3ccnc3)C2)cs1 (stereo not given) | -3.44%
94 | Cc1cnn(CCNCc2ccc(C#N)cc2F)c1 | -2.73%
95 | CN(CC1CCCO1)C1CCN(CCc2ccccn2)CC1 (stereo not given) | -5.6%
96 | c1cnnc(N2CCCC(NCc3nnc(-c4ccco4)o3)C2)c1 (stereo not given) | -0.986%
97 | COc1ncccc1CNC(=O)c1cccc(C)n1 | -1.58%
98 | Cc1ccc(Cl)cc1N1CCC(CNC(=O)CCn2ccnc2)C1 (stereo not given) | -9.7%
99 | CC(Cn1ccnc1)NC(=O)N1CCN(Cc2cccnc2)CC1 (stereo not given) | 4.31%
100 | Cc1nc(C2CCCN(C(=O)Cn3ccccc3=O)C2)no1 (stereo not given) | -9.37%
101 | Cn1nc2c(cc1=O)CN(Cc1coc(-c3cccs3)n1)CC2 | -11.1%
102 | COc1ccc(CC(=O)N(C)Cc2nnc3ccccn23)cc1 | 5.44%
103 | c1ccc(OC[C@]23COC[C@H]2CN(c2ncccn2)C3)nc1 | -14.1%
104 | CN(C)CCOC1CC2(CCN(c3cnccn3)CC2)c2ccccc21 (stereo not given) | -2.69%
105 | Cc1ccc(N2CC3(COCCN(Cc4cnn(C)c4)C3)OCC2=O)s1 (stereo not given) | -5.18%
106 | CC(C)CN1CC[C@@H]2[C@@H]1CCN2C(=O)N1CCCC1 | -1%
107 | COc1ccc(CN2C[C@@H](N(C)Cc3ccco3)[C@H]3OCCC[C@H]32)cc1 | 1.18%
108 | CN(C)CC1CN(C(=O)Cc2ccccc2)Cc2nccn2C1 (stereo not given) | -115%
109 | CN(C)CC1CN(Cc2ccsc2)Cc2nccn2C1 (stereo not given) | 1.72%
110 | O=C(NCc1ccccc1)[C@H]1C[C@H]2CN(S(=O)(=O)C3CC3)C[C@@H]1O2 | 1.59%
